From ChEMBL document CHEMBL4024711, “Design, synthesis and biological evaluation of novel nitric oxide-donating protoberberine derivatives as antitumor agents” (Eur J Med Chem, 2017)
Activity calls are given as the source filed them. The rule behind the calls is not given here.

Tests used:
[1] = tested on: HepG2; assay: Cytotoxicity against human HepG2 cells after 72 hrs by MTT assay; assay type: functional, cell-based; details: HepG2, 72 h
How it was run: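 MTT assay. Cells were plated and grown 24 h at 37 °C, 5% CO2, then exposed to compound in medium with 0.1% DMSO for 72 h. MTT (5 mg/mL in PBS) was added for 4 h and absorbance read at 490 nm. IC50 was taken from dose-response curves; at least three independent experiments.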

[2] = Induction of NO release assessed as nitrite formation in PBS at 100 uM up to 300 mins by Griess assay
How it was run: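 Compound at 100 μM was incubated at 37 °C in PBS, pH 7.4, containing 2% DMSO and 5.0 mM L-cysteine, in acellular or HepG2 cell lysates, and sampled over time. Samples were mixed with Griess reagent at 37 °C for 15 min and read at 540 nm. Nitrite was quantified against a sodium nitrite standard curve, in triplicate.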

[3] = tested on: H22; assay: Antitumor activity against human H22 cells xenografted in ICR mouse assessed as tumor growth inhibition at 20 mg/kg, iv administered once daily for 21 days measured post last dose relative to control; details: 504 h, read-out: TGI

| Structure (SMILES) | IC50 [1] [µM] | Activity [2] | inhibition in vivo at 20 mg/kg [3] [%] |
| --- | --- | --- | --- |
| COc1ccc2cc3[n+](cc2c1OCCCCCCO[N+](=O)[O-])CCc1cc2c(cc1-3)OCO2 | 8.51 |  |  |
| COc1cc2c(cc1OC)-c1c(Br)c3ccc(OC)c(OCCCCCCCCCCO[N+](=O)[O-])c3c[n+]1CC2 | 3.01 |  |  |
| COc1ccc2cc3[n+](cc2c1OCCO[N+](=O)[O-])CCc1cc2c(cc1-3)OCO2 | 25.2 |  |  |
| COc1cc2c(cc1OC)-c1c(Br)c3ccc(OC)c(OCCCCCCCCCCCCO[N+](=O)[O-])c3c[n+]1CC2 | 1.98 |  |  |
| COc1ccc2cc3[n+](cc2c1OCCCCO[N+](=O)[O-])CCc1cc2c(cc1-3)OCO2 | 18.4 | Active |  |
| COc1cc2c(cc1OC)-c1cc3ccc(OC)c(OCCCCCCCCO[N+](=O)[O-])c3c[n+]1CC2 | 3.91 | Active |  |
| COc1ccc2c(c1OCCCCCCCCO[N+](=O)[O-])CN1CCc3cc4c(cc3C1C2)OCO4 (stereo not drawn) | > 100 |  |  |
| COc1ccc2cc3[n+](cc2c1OC(=O)CCCCCO[N+](=O)[O-])CCc1cc2c(cc1-3)OCO2 | > 100 |  |  |
| O=P1(N(CCCl)CCCl)NCCCO1 (stereo not drawn) [CYCLOPHOSPHAMIDE ANHYDROUS] |  |  | 67.1 |
| COc1cc2c(cc1OC)-c1cc3ccc(OC)c(OCCCCCCCCCCO[N+](=O)[O-])c3c[n+]1CC2 | 5.59 |  |  |
| COc1ccc2cc3[n+](cc2c1OCCCCCCCCCCO[N+](=O)[O-])CCc1cc2c(cc1-3)OCO2 | 4.34 |  |  |
